Experimental data from ChEMBL document CHEMBL3588845, “Protozoan Parasite Growth Inhibitors Discovered by Cross-Screening Yield Potent Scaffolds for Lead Discovery” (J Med Chem, 2015).

Experiments:
[1] = tested on: Leishmania major; experiment: Antiparasite activity against luciferase-expressing Leishmania major amastigotes isolated from infected in mouse RAW264.7 cells assessed as growth inhibition incubated for 96 hrs by luciferase reporter gene assay; type: functional, organism-based; conditions: RAW264.7, 96 h
[2] = tested on: Plasmodium falciparum; experiment: Antiparasite activity against drug resistant Plasmodium falciparum W2 assessed as growth inhibition incubated for 72 hrs by SYBR green fluorescence assay; type: functional, organism-based; conditions: W2, 72 h
[3] = tested on: Plasmodium falciparum; experiment: Antiparasite activity against Plasmodium falciparum D6 assessed as growth inhibition incubated for 72 hrs by SYBR green fluorescence assay; type: functional, organism-based; conditions: D6, 72 h
[4] = tested on: Trypanosoma brucei; experiment: Antiparasite activity against Trypanosoma brucei 427 assessed as growth inhibition at 5 uM incubated for 48 hrs by PrestoBlue based fluorescence assay; type: functional; conditions: Trypanosoma brucei, 427, 48 h; read-out: GI
[5] = Toxicity against human HepG2 cells incubated for 48 hrs by MTT assay; type: cell-based; conditions: read-out: TC50
[6] = tested on: Leishmania major; experiment: Antiparasite activity against Leishmania major promastigotes assessed as growth inhibition incubated for 44 hrs by alamar blue dye based fluorescence assay; type: functional, organism-based
[7] = tested on: Plasmodium falciparum; experiment: Antiparasite activity against drug resistant Plasmodium falciparum C235 assessed as growth inhibition incubated for 72 hrs by SYBR green fluorescence assay; type: functional, organism-based; conditions: C235, 72 h
[8] = tested on: Trypanosoma cruzi; experiment: Antiparasite activity against Trypanosoma cruzi Tulahuen expressing beta-galactosidase assessed as growth inhibition incubated for 96 hrs by CPRG dye based assay; type: functional, organism-based
[9] = Protein binding in plasma (unknown origin) assessed as fraction unbound; type: ADME, cell-free
[10] = tested on: Hepatocyte; experiment: Intrinsic clearance in rat hepatocytes assessed per 10^6 cells; type: ADME, cell-based
[11] = tested on: Trypanosoma brucei; experiment: Antiparasite activity against Trypanosoma brucei 427 assessed as growth inhibition incubated for 48 hrs by PrestoBlue based fluorescence assay; type: functional, organism-based; conditions: Trypanosoma brucei, 427, 48 h
[12] = Aqueous solubility of the compound; type: physicochemical; conditions: buffer
Method in brief: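 Aqueous solubility measured as thermodynamic solubility.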

[13] = tested on: Trypanosoma cruzi; experiment: Antiparasite activity against Trypanosoma cruzi Tulahuen expressing beta-galactosidase assessed as growth inhibition at 10 uM incubated for 96 hrs by CPRG dye based assay; type: functional; conditions: read-out: GI

| SMILES | EC50 [1] [nM] | EC50 [2] [nM] | EC50 [3] [nM] | inhibition of growth at 5 µM [4] [%] | CC50 at 48 h [5] [nM] | EC50 [6] [nM] | EC50 [7] [nM] | EC50 [8] [nM] | Fu [9] [%] | CLH [10] [µL/min] | EC50 [11] [nM] | solubility [12] [µM] | inhibition of growth at 10 µM [13] [%] |
| --- | --- | --- | --- | --- | --- | --- | --- | --- | --- | --- | --- | --- | --- |
| N#Cc1cnc2ccc(-c3ccc(S(=O)(=O)N4CCOCC4)cc3)cc2c1Nc1ccc(OCc2cccc(F)c2)c(Cl)c1 | > 15000 | 300 | 160 | 15 | > 15000 | > 15000 | 240 | > 50000 | – | – | – | – | – |
| N#Cc1cnc2ccc(-c3cccc(N4CCOCC4)c3)cc2c1Nc1ccc(OCc2cccc(F)c2)c(Cl)c1 | > 15000 | 1000 | 480 | 49 | > 15000 | > 15000 | 730 | > 50000 | – | – | – | – | – |
| N#Cc1cnc2ccc(-c3ccc(S(=O)(=O)N4CCOCC4)cc3)cc2c1Nc1ccc(OCc2ccccc2)c(Cl)c1 | > 15000 | 580 | 280 | 33 | > 15000 | > 15000 | 410 | > 50000 | – | – | – | – | – |
| Fc1cccc(COc2ccc(Nc3nccc4cc(-c5cccc(N6CCOCC6)c5)ccc34)cc2Cl)c1 | 2200 | 19000 | 2800 | 12 | > 28000 | > 15000 | 4700 | > 50000 | – | – | – | – | – |
| O=S(=O)(c1ccc(-c2ccc3nccc(Nc4ccc(OCc5ccccc5)c(Cl)c4)c3c2)cc1)N1CCOCC1 | 3400 | 110 | 32 | – | > 5000 | 200 | 54 | 49000 | < 1 | 13.93 | 2100 | < 1 | – |
| CN1CCCN(S(=O)(=O)c2ccc(-c3ccc4ncc(C#N)c(Nc5ccc(OCc6cccc(F)c6)c(Cl)c5)c4c3)cc2)CC1 | 1600 | 100 | 47 | – | > 15000 | 920 | 66 | 90 | < 1 | 37.95 | 350 | – | – |
| O=S(=O)(c1ccc(-c2ccc3ncnc(Nc4ccc(OCc5ccccc5)c(Cl)c4)c3c2)cc1)N1CCOCC1 | > 15000 | – | 260 | – | > 15000 | 500 | – | – | – | – | 1400 | – | 9.5 |
| CN1CCCN(S(=O)(=O)c2ccc(-c3ccc4c(Nc5ccc(OCc6cccc(F)c6)c(Cl)c5)cnnc4c3)cc2)CC1 | 240 | 13 | 3 | – | 15000 | 6400 | 5 | 49000 | < 1 | 36.72 | 210 | < 1 | – |
| Fc1cccc(COc2ccc(Nc3nccc4ccc(-c5cccc(N6CCOCC6)c5)cc34)cc2Cl)c1 | 6000 | 19000 | 2600 | 0.1 | > 28000 | > 15000 | 6100 | > 50000 | – | – | – | – | – |
| Fc1cccc(COc2ccc(Nc3ncnc4ccc(-c5cccc(N6CCOCC6)c5)cc34)cc2Cl)c1 | 8000 | – | 230 | – | > 15000 | 3000 | – | 1800 | < 1 | – | 42 | < 1 | – |
| Fc1cccc(COc2ccc(Nc3ccnc4cc(-c5cccc(N6CCOCC6)c5)ccc34)cc2Cl)c1 | 3700 | 180 | 61 | – | > 5000 | 1400 | 80 | 2700 | – | – | 1200 | – | – |
| CN1CCN(S(=O)(=O)c2ccc(-c3ccc4ncnc(Nc5ccc(OCc6cccc(F)c6)c(Cl)c5)c4c3)cc2)CC1 | 1600 | – | 27 | – | > 15000 | 2800 | – | – | – | – | – | – | 60 |
| CN1CCN(S(=O)(=O)c2ccc(-c3ccc4c(Nc5ccc(OCc6cccc(F)c6)c(Cl)c5)ccnc4c3)cc2)CC1 | 1600 | 42 | 19 | – | > 4000 | 1000 | 39 | 730 | < 1 | – | 79 | – | – |
